Among the data in ChEMBL document CHEMBL3616378 (J Med Chem, 2015) are Ki, EC50 and IC50 values, retold here.

The target of experiment [1] is T1, Metabotropic glutamate receptor 2 (Homo sapiens, UniProt Q14416). In words: Displacement of [3H]-459477 from human recombinant mGlu2 receptor expressed in AV12 cells after 90 mins by liquid scintillation counting. Type of experiment: cell-based.
The target in experiment [2] is T2, Metabotropic glutamate receptor 3 (Homo sapiens, UniProt Q14832). In words: Agonist activity at human recombinant mGlu3 receptor expressed in AV12 cells assessed as stimulation of Ca2+ mobilization after 1.5 hrs by FLIPR assay. In kind it is functional, cell-based.
T2 sequence (Q14832 whole entry): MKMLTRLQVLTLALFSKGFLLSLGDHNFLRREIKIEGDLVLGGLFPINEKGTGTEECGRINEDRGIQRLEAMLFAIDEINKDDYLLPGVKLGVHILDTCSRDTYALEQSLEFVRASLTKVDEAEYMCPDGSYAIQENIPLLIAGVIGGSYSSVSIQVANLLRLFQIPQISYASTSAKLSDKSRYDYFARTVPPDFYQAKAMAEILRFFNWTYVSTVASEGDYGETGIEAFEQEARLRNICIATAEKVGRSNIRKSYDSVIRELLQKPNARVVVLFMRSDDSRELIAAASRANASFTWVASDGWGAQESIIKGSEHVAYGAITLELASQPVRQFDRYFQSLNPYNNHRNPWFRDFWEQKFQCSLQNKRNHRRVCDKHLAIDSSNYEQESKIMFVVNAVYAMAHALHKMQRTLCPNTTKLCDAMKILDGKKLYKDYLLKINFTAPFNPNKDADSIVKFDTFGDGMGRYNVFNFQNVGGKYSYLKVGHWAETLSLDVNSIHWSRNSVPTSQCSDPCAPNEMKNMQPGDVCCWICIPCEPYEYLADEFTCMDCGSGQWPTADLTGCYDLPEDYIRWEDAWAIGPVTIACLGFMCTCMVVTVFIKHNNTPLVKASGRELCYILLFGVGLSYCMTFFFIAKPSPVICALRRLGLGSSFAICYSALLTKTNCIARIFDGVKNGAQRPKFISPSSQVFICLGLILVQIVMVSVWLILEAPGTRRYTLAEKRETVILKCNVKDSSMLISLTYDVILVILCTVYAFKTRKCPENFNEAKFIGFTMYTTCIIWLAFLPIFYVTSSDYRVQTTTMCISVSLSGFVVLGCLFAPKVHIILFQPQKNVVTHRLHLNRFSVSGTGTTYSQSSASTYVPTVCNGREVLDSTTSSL
Experiment [3] deals with T2, Metabotropic glutamate receptor 3. The experiment is described as follows: Antagonist activity at human recombinant mGlu3 receptor expressed in AV12 cells assessed as inhibition of glutamate-stimulated Ca2+ mobilization after 1.5 hrs by FLIPR assay. Type of experiment: functional, cell-based. For orientation: Calcium flux is commonly read through the fluorescence of an indicator in the cells.

The target is the same in experiment [4]. In words: Displacement of [3H]-459477 from human recombinant mGlu3 receptor expressed in AV12 cells after 90 mins by liquid scintillation counting. In kind it is cell-based. For orientation: Displacement assays read how much labelled ligand stays bound in the presence of the test substance.
In experiment [5] the target is T1, Metabotropic glutamate receptor 2. In words: Agonist activity at human recombinant mGlu2 receptor expressed in AV12 cells assessed as stimulation of Ca2+ mobilization after 1 hr by FLIPR assay. Type of experiment: functional, cell-based.
For experiment [6] the target is unchanged. The experiment is described as follows: Antagonist activity at human recombinant mGlu2 receptor expressed in AV12 cells assessed as inhibition of glutamate-stimulated Ca2+ mobilization after 1 hr by FLIPR assay. In kind it is functional, cell-based. The method, boiled down:
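AV12 cells stably co-expressing rat EAAT1, Gα15 and human mGlu2 (Bmax 1.35 pmol/mg), plated 85K/well 24 h ahead in medium with 250 µM L-glutamine. Compounds were dissolved from 10 mM stocks in 0.1N NaOH and run as 10-point 3-fold series. Fluo-3 AM Ca2+ transients were read by FLIPR. Read-out was % inhibition of the EC90 glutamate response, with relative IC50 from a four-parameter logistic fit.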

In experiment [7] the target is T2, Metabotropic glutamate receptor 3. In words: Agonist activity at human recombinant mGlu3 receptor expressed in AV12 cells assessed as inhibition of forskolin-stimulated cAMP production after 1 hr by fluorescence assay. In kind it is functional, cell-based. (In general: Changes in cAMP serve as a functional read-out for many G protein-coupled receptors.)
Experiment [8] concerns the target T1, Metabotropic glutamate receptor 2. The experiment is described as follows: Antagonist activity at human recombinant mGlu2 receptor expressed in AV12 cells assessed as reversal of DCG-4-inhibited, forskolin-stimulated cAMP production after 1 hr by fluorescence assay. Type of experiment: functional, cell-based.
The target is the same in experiment [9]. The experiment is described as follows: Agonist activity at human recombinant mGlu2 receptor expressed in AV12 cells assessed as inhibition of forskolin-stimulated cAMP production after 20 min by fluorescence assay.
Experiment [10] has as its target T2, Metabotropic glutamate receptor 3. In words: Antagonist activity at human recombinant mGlu3 receptor expressed in AV12 cells assessed as reversal of DCG-4-inhibited, forskolin-stimulated cAMP production after 1 hr by fluorescence assay. Type of experiment: functional, cell-based.
The target of experiment [11] is Metabotropic glutamate receptor 3 (Homo sapiens, UniProt Q14832, Q306L). In words: Agonist activity at human recombinant mGlu3 receptor Q306L mutant expressed in AV12 cells assessed as stimulation of Ca2+ mobilization after 1 hr by FLIPR assay. In kind it is functional, cell-based.
Metabotropic glutamate receptor 3 (Homo sapiens, UniProt Q14832, Q306L), sequence (Q14832 23-879 Q306L limits assumed): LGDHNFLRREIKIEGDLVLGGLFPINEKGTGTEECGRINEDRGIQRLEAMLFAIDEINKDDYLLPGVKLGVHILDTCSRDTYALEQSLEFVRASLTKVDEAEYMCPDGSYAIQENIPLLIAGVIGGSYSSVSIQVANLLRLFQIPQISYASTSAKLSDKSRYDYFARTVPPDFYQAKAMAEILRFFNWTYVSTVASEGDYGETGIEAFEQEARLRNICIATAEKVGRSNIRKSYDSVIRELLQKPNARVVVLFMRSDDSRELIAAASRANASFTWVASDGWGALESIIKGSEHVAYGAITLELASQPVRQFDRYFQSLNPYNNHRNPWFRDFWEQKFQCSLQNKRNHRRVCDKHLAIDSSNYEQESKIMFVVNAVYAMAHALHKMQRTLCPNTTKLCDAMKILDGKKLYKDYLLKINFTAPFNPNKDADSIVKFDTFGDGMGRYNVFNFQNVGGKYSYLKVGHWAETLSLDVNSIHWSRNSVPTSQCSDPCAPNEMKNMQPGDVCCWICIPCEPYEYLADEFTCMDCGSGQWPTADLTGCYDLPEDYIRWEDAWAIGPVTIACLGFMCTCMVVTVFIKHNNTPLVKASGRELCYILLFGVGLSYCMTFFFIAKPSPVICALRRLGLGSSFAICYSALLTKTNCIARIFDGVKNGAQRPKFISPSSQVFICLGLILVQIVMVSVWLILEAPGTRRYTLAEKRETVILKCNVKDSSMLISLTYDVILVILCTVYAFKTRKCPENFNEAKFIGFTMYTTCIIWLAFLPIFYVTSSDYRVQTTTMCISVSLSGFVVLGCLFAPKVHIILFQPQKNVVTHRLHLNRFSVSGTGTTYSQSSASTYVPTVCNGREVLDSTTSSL
For experiment [12], the target named is T2, Metabotropic glutamate receptor 3. In words: Agonist activity at wild type human recombinant mGlu3 receptor expressed in AV12 cells assessed as stimulation of Ca2+ mobilization after 1 hr by FLIPR assay. Type of experiment: functional, cell-based.
In experiment [13] the target is Metabotropic glutamate receptor 3 (Homo sapiens, UniProt Q14832, D279E). In words: Agonist activity at human recombinant mGlu3 receptor D279E mutant expressed in AV12 cells assessed as stimulation of Ca2+ mobilization after 1 hr by FLIPR assay. In kind it is functional, cell-based.
Metabotropic glutamate receptor 3 (Homo sapiens, UniProt Q14832, D279E), sequence (Q14832 23-879 D279E limits assumed): as the sequence (Q14832 23-879 Q306L limits assumed) above, with D257E, L284Q counted along it
The target of experiment [14] is Metabotropic glutamate receptor 3 (Homo sapiens, UniProt Q14832, D279E/Q306L). In words: Agonist activity at human recombinant mGlu3 receptor D279E and Q306L mutant expressed in AV12 cells assessed as stimulation of Ca2+ mobilization after 1 hr by FLIPR assay. In kind it is functional, cell-based.
Metabotropic glutamate receptor 3 (Homo sapiens, UniProt Q14832, D279E/Q306L), sequence (Q14832 23-879 D279E/Q306L limits assumed): as the sequence (Q14832 23-879 Q306L limits assumed) above, with D257E counted along it

T1 sequence (Q14416 whole entry): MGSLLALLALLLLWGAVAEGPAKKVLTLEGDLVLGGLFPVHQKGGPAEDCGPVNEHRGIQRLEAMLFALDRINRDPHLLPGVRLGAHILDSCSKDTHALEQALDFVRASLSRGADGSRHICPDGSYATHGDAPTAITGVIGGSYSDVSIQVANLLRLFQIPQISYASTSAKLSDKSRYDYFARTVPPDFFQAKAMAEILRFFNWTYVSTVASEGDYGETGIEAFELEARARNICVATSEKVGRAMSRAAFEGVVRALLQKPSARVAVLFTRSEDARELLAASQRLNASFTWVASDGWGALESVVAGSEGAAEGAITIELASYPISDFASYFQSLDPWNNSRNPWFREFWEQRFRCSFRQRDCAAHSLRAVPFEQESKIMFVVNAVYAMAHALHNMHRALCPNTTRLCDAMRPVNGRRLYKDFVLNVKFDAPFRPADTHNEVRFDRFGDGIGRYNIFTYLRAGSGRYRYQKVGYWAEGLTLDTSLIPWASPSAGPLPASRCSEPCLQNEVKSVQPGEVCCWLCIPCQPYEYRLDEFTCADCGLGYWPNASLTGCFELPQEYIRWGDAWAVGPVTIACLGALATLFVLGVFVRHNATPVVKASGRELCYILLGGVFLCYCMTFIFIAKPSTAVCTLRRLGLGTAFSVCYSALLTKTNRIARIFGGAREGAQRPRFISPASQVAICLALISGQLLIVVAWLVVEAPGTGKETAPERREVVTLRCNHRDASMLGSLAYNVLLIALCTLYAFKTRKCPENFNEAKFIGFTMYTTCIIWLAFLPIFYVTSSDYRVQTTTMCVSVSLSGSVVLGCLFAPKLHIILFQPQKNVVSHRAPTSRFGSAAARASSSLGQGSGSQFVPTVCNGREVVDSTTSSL

With `N[C@@]1(C(=O)O)C[C@H](Sc2ccccc2)[C@H]2[C@H](C(=O)O)[C@H]21`, the results for the Ki in [1] and in experiment [4] were 1230 nM and 272 nM, respectively. Also, the EC50 (in general, the midpoint of the concentration-response curve) in experiment [2] is greater than 5000 nM; in [5] it was greater than 25000 nM; in experiment [7], greater than 25000 nM. Further, the figures for the IC50 in experiment [3], in experiment [6] and in experiment [8] were 6710 nM, greater than 12500 nM and 15300 nM, respectively.
Turning to `N[C@@]1(C(=O)O)C[C@H](Sc2n[nH]c(C(F)(F)F)n2)[C@H]2[C@H](C(=O)O)[C@H]21`, the results for the EC50 in experiment [2] and in [7] were greater than 25000 nM and 30.5 nM, respectively. Moreover, the IC50 (in general, the concentration that gives 50% inhibition) in experiment [3] amounted to 624 nM. The Ki (as a rule, the equilibrium dissociation constant of an inhibitor or competing ligand from its target) in [4] came out at 43.1 nM.
In the case of `N[C@@]1(C(=O)O)CC[C@H]2[C@H](C(=O)O)[C@H]21`, the figures for the inhibitory constant (Ki) in [1] and in experiment [4] were 71.7 nM and 107 nM, respectively. For the same compound, the EC50 turned out to be 140 nM in [2], 7 nM in [9], 34.4 nM in [5] and 27.9 nM in experiment [7].
Turning to `N[C@@]1(C(=O)O)C[C@H](Sc2nnc[nH]2)[C@H]2[C@H](C(=O)O)[C@H]21`, the Ki in [1] came to 60.4 nM; in experiment [4] it was 126 nM. Also, the IC50 in experiment [10] came out at 4260 nM; in experiment [3] it was 3100 nM. For the same compound, the figures for the EC50 in experiment [2], in [9] and in experiment [7] were greater than 25000 nM, 11.2 nM and 227 nM, respectively.
With `Nc1nnc(S[C@@H]2C[C@@](N)(C(=O)O)[C@@H]3[C@@H](C(=O)O)[C@@H]32)[nH]1`, the Ki in experiment [1] was determined as 67 nM; in experiment [4], 58.3 nM. The EC50 in experiment [2] was greater than 25000 nM; in experiment [9], 4.5 nM; in experiment [5] it was 13 nM; in [7], 74 nM. Besides, the IC50 in experiment [3] is 94.7 nM.
Take `N[C@@]1(C(=O)O)C[C@H](Sc2nnc(C(F)F)[nH]2)[C@H]2[C@H](C(=O)O)[C@H]21`: the Ki in [1] worked out at 13.4 nM; in experiment [4] it was 57.5 nM. For the same compound, the EC50 was greater than 25000 nM in [2], 0.58 nM in [9], 6.3 nM in experiment [5] and 27.3 nM in experiment [7]. The IC50 in experiment [3] came to 244 nM.
Take `Cc1nnc(S[C@@H]2C[C@@](N)(C(=O)O)[C@@H]3[C@@H](C(=O)O)[C@@H]32)[nH]1`: the Ki in [1] was found to be 121 nM; in experiment [4] it was 62.4 nM. Further, the EC50 in [2] was 105 nM; in [9] it was 10.4 nM; in experiment [5] it was 39.5 nM; in experiment [7], 103 nM.
As for `N[C@@]1(C(=O)O)C[C@@H](Sc2ccccc2)[C@H]2[C@H](C(=O)O)[C@H]21`, the Ki was found to be 420 nM in experiment [1] and 138 nM in experiment [4]. In addition, the IC50 in [10] was 1070 nM; in [3] it was 7690 nM; in [6] it was greater than 12500 nM. The values for the EC50 in [2], in [5] and in [7] were greater than 25000 nM, greater than 12500 nM and greater than 25000 nM, respectively.
Take `CC(C)c1nnc(S[C@@H]2C[C@@](N)(C(=O)O)[C@@H]3[C@@H](C(=O)O)[C@@H]32)[nH]1`: the Ki was 266 nM in [1] and 157 nM in [4]. Also, the IC50 in experiment [10] was 859 nM; in experiment [3] it was greater than 12500 nM. Besides, the EC50 is greater than 25000 nM in experiment [2], 16.5 nM in [9], 87.8 nM in [5] and 281 nM in experiment [7].
In the case of `Nc1nnc(S[C@H]2C[C@@](N)(C(=O)O)[C@@H]3[C@@H](C(=O)O)[C@@H]32)[nH]1`, the Ki in experiment [1] worked out at 27.8 nM; in experiment [4], 69 nM. The EC50 is greater than 25000 nM in experiment [2], 6.4 nM in [9], 20.1 nM in experiment [5] and 112 nM in [7]. For the same compound, in experiment [3], the IC50 worked out at 3870 nM.
Consider `N[C@@]1(C(=O)O)C[C@@H](Sc2nnc(C(F)F)[nH]2)[C@H]2[C@H](C(=O)O)[C@H]21`, for which the Ki in experiment [1] was determined as 95.8 nM; in experiment [4] it was 63.2 nM. Besides, the values for the IC50 in [10] and in experiment [3] were 459 nM and 154 nM, respectively. Further, the EC50 in [2] is greater than 25000 nM; in experiment [9], 11.8 nM; in [5], 53.6 nM; in [7], 77.7 nM.
With `N[C@@H](CCC(=O)O)C(=O)O` [GLUTAMIC ACID], the 50% effective concentration (EC50) in [11] amounted to 1480 nM; in experiment [12] it was 1000 nM; in [13], 4180 nM; in experiment [14], 5120 nM.
With `Cc1nnc(S[C@H]2C[C@@](N)(C(=O)O)[C@@H]3[C@@H](C(=O)O)[C@@H]32)[nH]1`, the Ki came out at 171 nM in experiment [1] and 79 nM in [4]. For the same compound, the EC50 was greater than 25000 nM in experiment [2], 44.3 nM in experiment [9], 146 nM in experiment [5] and 96.6 nM in experiment [7]. In addition, the IC50 in experiment [3] was 3590 nM.
`CC(C)c1nc(S[C@H]2C[C@@](N)(C(=O)O)[C@@H]3[C@@H](C(=O)O)[C@@H]32)n[nH]1`: the values for the Ki in experiment [1] and in [4] were 339 nM and 82.7 nM, respectively. The EC50 in experiment [2] was greater than 25000 nM; in experiment [9] it was 74 nM; in [5], 242 nM; in [7] it was 77.9 nM. The IC50 in [3] stood at 2350 nM.
As to `N[C@@]1(C(=O)O)C[C@@H](Sc2nnc(C(F)(F)F)[nH]2)[C@H]2[C@H](C(=O)O)[C@H]21`, in [10], the IC50 amounted to 528 nM. For the same compound, the values for the EC50 in experiment [2] and in experiment [7] were 82 nM and 79.5 nM, respectively. In [4], the Ki amounted to 56.7 nM.
Consider `N[C@@]1(C(=O)O)C[C@H](Sc2c[nH]nn2)[C@H]2[C@H](C(=O)O)[C@H]21`, for which the Ki in experiment [1] stood at 111 nM; in experiment [4], 65.1 nM. Moreover, the EC50 in [2] was greater than 25000 nM; in experiment [9], 5.2 nM; in [5] it was 19 nM; in experiment [7], 92.7 nM. Moreover, in [3], the 50% inhibitory concentration (IC50) was 2790 nM.
As for `N[C@@]1(C(=O)O)C[C@@H](Sc2c[nH]nn2)[C@H]2[C@H](C(=O)O)[C@H]21`, the Ki in [1] came out at 142 nM; in experiment [4] it was 259 nM. For the same compound, the IC50 came out at 2380 nM in experiment [10] and 5510 nM in experiment [3]. Further, the EC50 in experiment [2] was greater than 25000 nM; in experiment [9], 12.4 nM; in experiment [7], 235 nM.
